Results published in paper PMC3270411 (Chemistry & biology, 2012).
Like-named read-outs stand apart in the source and are kept apart here.

What was measured:
Format in all cases: cell-based
IKKa = biological target: T1, IKKa (Homo sapiens, UniProt O15111); test: KiNativ cellular kinase profiling; details: for inhibition at 1 µM: A-375, read-out: Percent inhibition of kinase labeling by ATP-biotin; for Percent inhibition of kinase labeling by ATP-biotin: A375 cells, 1 μM, 3 hours, IKKa, labeling site Lys2
T1 sequence (O15111 1-745): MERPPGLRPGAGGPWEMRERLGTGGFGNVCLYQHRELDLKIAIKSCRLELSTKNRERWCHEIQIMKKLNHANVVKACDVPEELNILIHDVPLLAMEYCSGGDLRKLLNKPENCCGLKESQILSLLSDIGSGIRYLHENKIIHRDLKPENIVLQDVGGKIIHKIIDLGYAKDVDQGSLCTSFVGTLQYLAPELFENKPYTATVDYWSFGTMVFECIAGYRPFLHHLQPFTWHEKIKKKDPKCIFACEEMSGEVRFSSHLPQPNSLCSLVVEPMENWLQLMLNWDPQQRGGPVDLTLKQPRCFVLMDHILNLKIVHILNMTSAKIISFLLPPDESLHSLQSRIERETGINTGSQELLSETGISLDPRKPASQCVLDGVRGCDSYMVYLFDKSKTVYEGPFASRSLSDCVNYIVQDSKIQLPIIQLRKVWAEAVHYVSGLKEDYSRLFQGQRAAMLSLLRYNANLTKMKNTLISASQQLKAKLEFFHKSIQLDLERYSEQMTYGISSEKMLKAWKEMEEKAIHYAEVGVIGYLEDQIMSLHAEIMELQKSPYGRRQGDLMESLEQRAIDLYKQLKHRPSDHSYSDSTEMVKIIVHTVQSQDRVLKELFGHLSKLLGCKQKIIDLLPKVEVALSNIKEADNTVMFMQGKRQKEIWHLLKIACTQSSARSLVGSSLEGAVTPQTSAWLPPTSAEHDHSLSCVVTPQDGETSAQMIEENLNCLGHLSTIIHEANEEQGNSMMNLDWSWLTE

BRAF = BRAF (Homo sapiens, UniProt P15056); test: KiNativ cellular kinase profiling; details: for inhibition at 1 µM: A-375, read-out: Percent inhibition of kinase labeling by ATP-biotin; for Percent inhibition of kinase labeling by ATP-biotin: A375 cells, 1 μM, 3 hours, BRAF, labeling site Lys2
CK1d,CK1e = test: KiNativ cellular kinase profiling; details: A375 cells, 1 μM, 3 hours, labeling site Lys2
PHKg2 = biological target: T2, PHKg2 (Homo sapiens, UniProt P15735); test: KiNativ cellular kinase profiling; details: for inhibition at 1 µM: A-375, read-out: Percent inhibition of kinase labeling by ATP-biotin; for Percent inhibition of kinase labeling by ATP-biotin: A375 cells, 1 μM, 3 hours, PHKg2, labeling site Lys1
T2 sequence (P15735 1-406): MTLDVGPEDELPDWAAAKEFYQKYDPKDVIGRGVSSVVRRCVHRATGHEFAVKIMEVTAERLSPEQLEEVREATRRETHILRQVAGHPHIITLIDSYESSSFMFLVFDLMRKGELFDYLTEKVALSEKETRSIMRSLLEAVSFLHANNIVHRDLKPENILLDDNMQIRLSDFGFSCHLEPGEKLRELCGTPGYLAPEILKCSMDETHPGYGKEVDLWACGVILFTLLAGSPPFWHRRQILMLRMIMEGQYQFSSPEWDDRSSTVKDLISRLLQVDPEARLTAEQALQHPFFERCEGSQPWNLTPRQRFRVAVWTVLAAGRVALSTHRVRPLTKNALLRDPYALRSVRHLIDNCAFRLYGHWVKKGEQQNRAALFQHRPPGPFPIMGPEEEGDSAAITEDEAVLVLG

MAP2K1,MAP2K2 = test: KiNativ cellular kinase profiling; details: A375 cells, 1 μM, 3 hours; MAP2K1,MAP2K2, labeling site Lys2
ZAK = ZAK (Homo sapiens, UniProt Q9NYL2); test: KiNativ cellular kinase profiling; details: for inhibition at 1 µM: A-375, read-out: Percent inhibition of kinase labeling by ATP-biotin; for Percent inhibition of kinase labeling by ATP-biotin: A375 cells, 1 μM, 3 hours, ZAK, labeling site Lys1
ZC2/TNIK,ZC3/MINK = test: KiNativ cellular kinase profiling; details: A375 cells, 1 μM, 3 hours, labeling site Lys2
[1] = test system: c-Jun phosphorylation (pSer73) in HeLa cells; test: LanthaScreen TR-FRET c-Jun phosphorylation assay in HeLa cells; details: read-out: p-c-Jun EC50 (nM) Hela
In short: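 HeLa cells stably expressing GFP-c-Jun(1–79), 10,000/well in Opti-MEM with 0.5% charcoal/dextran-treated FBS, 25 mM Hepes pH 7.3, no phenol red; overnight. Pretreated 90 min with compound, then 30 min with 5 ng/ml TNF-α. Lysed in buffer containing 2 nM terbium anti-c-Jun pSer73 antibody; 60 min equilibration at room temperature. TR-FRET: excitation 340 nm, ratio Em 520/Em 490.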

PKD1,PKD2 = test: KiNativ cellular kinase profiling; details: A375 cells, 1 μM, 3 hours; PKD1,PKD2, labeling site Lys2
GSK3B = GSK3B (Homo sapiens, UniProt P49841); test: KiNativ cellular kinase profiling; details: for inhibition at 1 µM: A-375, read-out: Percent inhibition of kinase labeling by ATP-biotin; for Percent inhibition of kinase labeling by ATP-biotin: A375 cells, 1 μM, 3 hours, GSK3B, labeling site Lys2
ZC2/TNIK = ZC2/TNIK (Homo sapiens, UniProt Q9UKE5); test: KiNativ cellular kinase profiling; details: for inhibition at 1 µM: A-375, read-out: Percent inhibition of kinase labeling by ATP-biotin; for Percent inhibition of kinase labeling by ATP-biotin: A375 cells, 1 μM, 3 hours, ZC2/TNIK, labeling site Lys1
[2] = test system: ZC1/HGK,ZC2/TNIK, ZC3/MINK; test: KiNativ cellular kinase profiling; details: A375 cells, 1 μM, 3 hours, labeling site Lys2
IKKb = biological target: T3, IKKb (Homo sapiens, UniProt O14920); test: KiNativ cellular kinase profiling; details: for inhibition at 1 µM: A-375, read-out: Percent inhibition of kinase labeling by ATP-biotin; for Percent inhibition of kinase labeling by ATP-biotin: A375 cells, 1 μM, 3 hours, IKKb, labeling site Lys2
T3 sequence (O14920 1-756): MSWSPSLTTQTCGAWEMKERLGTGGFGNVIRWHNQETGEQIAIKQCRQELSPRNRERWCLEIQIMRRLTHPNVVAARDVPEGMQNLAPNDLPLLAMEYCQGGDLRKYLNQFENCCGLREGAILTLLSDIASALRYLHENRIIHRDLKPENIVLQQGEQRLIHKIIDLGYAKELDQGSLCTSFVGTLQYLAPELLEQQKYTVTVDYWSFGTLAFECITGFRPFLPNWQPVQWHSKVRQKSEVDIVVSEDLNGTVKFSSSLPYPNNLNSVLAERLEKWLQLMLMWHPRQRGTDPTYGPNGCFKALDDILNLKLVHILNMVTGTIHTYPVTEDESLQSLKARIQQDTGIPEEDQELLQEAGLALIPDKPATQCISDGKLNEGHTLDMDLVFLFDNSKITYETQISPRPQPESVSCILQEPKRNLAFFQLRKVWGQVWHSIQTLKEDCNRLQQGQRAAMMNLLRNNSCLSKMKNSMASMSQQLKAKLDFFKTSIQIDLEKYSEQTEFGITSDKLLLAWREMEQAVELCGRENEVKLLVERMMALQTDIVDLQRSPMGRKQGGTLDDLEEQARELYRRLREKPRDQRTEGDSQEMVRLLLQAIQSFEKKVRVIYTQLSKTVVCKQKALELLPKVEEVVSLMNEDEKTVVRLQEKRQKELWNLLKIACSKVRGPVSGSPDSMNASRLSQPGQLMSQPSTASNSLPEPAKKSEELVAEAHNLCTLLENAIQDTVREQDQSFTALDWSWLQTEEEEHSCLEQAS

ABL,ARG = test: KiNativ cellular kinase profiling; details: A375 cells, 1 μM, 3 hours, labeling site Lys1
[3] = Hela cells, TNF-α stimulation, TR-FRET

ZAK, sequence (Q9NYL2 whole entry): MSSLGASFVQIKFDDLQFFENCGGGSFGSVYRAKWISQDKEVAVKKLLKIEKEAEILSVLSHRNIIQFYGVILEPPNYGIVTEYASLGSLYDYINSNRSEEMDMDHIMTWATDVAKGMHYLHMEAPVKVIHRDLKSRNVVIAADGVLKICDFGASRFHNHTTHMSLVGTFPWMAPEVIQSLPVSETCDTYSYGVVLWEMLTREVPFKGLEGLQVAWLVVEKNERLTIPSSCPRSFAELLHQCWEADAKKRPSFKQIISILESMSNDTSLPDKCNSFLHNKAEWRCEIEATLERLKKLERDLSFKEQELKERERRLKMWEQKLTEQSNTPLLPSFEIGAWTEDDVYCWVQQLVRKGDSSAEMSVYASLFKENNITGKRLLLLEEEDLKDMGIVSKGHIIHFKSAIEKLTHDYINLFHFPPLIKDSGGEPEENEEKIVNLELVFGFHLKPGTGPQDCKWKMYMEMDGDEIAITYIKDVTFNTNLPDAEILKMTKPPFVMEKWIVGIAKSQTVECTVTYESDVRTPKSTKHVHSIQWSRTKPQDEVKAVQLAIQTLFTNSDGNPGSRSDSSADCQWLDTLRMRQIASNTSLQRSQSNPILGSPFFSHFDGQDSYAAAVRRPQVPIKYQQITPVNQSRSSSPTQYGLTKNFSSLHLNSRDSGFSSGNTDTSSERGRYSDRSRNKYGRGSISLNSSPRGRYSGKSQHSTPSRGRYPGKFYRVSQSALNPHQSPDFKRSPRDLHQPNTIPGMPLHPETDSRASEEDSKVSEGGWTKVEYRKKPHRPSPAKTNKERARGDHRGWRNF
BRAF, sequence (P15056 whole entry): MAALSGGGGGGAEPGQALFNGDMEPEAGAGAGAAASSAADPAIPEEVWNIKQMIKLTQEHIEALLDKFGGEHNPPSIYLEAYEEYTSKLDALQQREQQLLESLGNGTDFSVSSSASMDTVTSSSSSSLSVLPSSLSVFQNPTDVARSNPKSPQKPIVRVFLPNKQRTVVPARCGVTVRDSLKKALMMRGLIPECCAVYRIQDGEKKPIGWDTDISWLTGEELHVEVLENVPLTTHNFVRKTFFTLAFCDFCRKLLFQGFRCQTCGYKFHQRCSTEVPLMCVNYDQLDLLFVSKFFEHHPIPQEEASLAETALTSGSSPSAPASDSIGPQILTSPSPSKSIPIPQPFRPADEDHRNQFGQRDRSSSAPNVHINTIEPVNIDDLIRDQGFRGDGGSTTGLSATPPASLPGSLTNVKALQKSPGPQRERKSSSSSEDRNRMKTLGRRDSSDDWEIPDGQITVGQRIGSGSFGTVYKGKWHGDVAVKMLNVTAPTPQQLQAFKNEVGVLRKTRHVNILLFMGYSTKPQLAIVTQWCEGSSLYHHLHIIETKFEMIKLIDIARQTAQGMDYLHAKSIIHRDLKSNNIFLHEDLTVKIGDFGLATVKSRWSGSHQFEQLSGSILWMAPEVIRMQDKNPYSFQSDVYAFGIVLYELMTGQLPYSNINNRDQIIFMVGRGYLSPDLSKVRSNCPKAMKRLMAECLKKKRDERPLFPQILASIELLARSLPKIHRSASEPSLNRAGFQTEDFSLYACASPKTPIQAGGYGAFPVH
ZC2/TNIK, sequence (Q9UKE5 whole entry): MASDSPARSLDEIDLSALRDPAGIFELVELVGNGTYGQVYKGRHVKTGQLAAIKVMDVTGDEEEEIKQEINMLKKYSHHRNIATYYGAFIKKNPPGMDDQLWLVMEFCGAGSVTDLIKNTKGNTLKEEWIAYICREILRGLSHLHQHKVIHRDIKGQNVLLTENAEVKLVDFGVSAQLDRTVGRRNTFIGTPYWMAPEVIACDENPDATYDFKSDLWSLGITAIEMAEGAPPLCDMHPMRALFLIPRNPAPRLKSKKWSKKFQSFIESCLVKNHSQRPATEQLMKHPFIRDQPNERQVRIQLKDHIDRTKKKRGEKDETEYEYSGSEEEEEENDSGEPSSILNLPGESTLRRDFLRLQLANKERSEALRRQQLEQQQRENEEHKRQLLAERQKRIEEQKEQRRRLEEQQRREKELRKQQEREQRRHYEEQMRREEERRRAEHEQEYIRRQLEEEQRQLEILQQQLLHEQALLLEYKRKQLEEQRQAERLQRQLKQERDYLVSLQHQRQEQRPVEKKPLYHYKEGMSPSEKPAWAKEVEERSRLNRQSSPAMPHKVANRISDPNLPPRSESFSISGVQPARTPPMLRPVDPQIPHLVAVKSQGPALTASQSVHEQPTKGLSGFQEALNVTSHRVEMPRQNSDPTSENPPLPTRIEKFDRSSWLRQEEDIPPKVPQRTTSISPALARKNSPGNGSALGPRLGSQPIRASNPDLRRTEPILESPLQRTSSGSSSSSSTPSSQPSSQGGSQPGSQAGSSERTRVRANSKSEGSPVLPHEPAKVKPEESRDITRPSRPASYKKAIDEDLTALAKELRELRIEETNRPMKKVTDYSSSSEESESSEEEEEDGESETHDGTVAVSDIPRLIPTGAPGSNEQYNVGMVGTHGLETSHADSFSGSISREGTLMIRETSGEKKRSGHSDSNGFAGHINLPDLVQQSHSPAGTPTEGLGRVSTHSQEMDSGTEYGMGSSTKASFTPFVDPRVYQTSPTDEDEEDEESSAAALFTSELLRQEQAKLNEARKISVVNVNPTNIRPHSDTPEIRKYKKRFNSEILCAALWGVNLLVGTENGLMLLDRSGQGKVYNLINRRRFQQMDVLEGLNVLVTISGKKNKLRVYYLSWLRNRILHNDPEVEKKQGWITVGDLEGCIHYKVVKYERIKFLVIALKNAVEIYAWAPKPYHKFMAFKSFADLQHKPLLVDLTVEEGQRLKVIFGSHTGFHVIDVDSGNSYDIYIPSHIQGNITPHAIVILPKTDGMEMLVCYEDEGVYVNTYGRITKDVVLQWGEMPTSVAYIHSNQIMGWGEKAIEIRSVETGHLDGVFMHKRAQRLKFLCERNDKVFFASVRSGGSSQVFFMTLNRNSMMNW
GSK3B, sequence (P49841 whole entry): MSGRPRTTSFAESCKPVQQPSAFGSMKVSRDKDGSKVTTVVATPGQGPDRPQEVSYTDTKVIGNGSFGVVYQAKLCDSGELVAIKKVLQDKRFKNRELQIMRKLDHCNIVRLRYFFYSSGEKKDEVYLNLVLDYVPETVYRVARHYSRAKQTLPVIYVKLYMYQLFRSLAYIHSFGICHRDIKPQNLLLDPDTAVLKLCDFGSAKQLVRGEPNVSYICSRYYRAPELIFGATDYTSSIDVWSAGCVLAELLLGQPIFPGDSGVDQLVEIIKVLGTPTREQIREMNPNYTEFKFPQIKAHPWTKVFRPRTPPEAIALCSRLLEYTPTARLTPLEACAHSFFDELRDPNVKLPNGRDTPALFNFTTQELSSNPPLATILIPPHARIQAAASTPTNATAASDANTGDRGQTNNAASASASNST

Cc1cc(NC(=O)c2cccc(NC(=O)/C=C/CN(C)C)c2)ccc1Nc1nccc(-c2cccnc2)n1 [JNK-IN-8]
inhibition at 1 µM (IKKa): 4.9% | inhibition at 1 µM (BRAF): -23.7% | Percent inhibition of kinase labeling by ATP-biotin (CK1d,CK1e): −21.8% | inhibition at 1 µM (PHKg2): -0.8% | Percent inhibition of kinase labeling by ATP-biotin (MAP2K1,MAP2K2): 3.2% | inhibition at 1 µM (ZAK): -7.8% | Percent inhibition of kinase labeling by ATP-biotin (ZC2/TNIK,ZC3/MINK): 45.1% | EC50 ([1]; Homo sapiens, HeLa): 486 nM | Percent inhibition of kinase labeling by ATP-biotin (PKD1,PKD2): −3% | inhibition at 1 µM (GSK3B): -8.5% | inhibition at 1 µM (ZC2/TNIK): 9.9% | Percent inhibition of kinase labeling by ATP-biotin [2]: −11.3% | inhibition at 1 µM (IKKb): -6.5% | Percent inhibition of kinase labeling by ATP-biotin (ABL,ARG): −2.7%

CN(C)C/C=C/C(=O)Nc1cccc(C(=O)Nc2ccc(Nc3nccc(-c4c(-c5ccccc5)nn5ccccc45)n3)cc2)c1 [JNK-IN-11]
inhibition at 1 µM (IKKa): -7.3% | inhibition at 1 µM (BRAF): 27.8% | Percent inhibition of kinase labeling by ATP-biotin (CK1d,CK1e): 88.4% | inhibition at 1 µM (PHKg2): -76% | Percent inhibition of kinase labeling by ATP-biotin (MAP2K1,MAP2K2): −10.4% | inhibition at 1 µM (ZAK): 84.4% | Percent inhibition of kinase labeling by ATP-biotin (ZC2/TNIK,ZC3/MINK): 75.9% | EC50 ([1]; Homo sapiens, HeLa): 48 nM | Percent inhibition of kinase labeling by ATP-biotin (PKD1,PKD2): 10.4% | inhibition at 1 µM (GSK3B): 67.1% | inhibition at 1 µM (ZC2/TNIK): > 80% | Percent inhibition of kinase labeling by ATP-biotin [2]: 65.1% | inhibition at 1 µM (IKKb): -11.2% | Percent inhibition of kinase labeling by ATP-biotin (ABL,ARG): 56.1%

CN(C)C/C=C/C(=O)Nc1cccc(C(=O)Nc2ccc(Nc3nccc(-c4cccnc4)n3)cc2)c1 [JNK-IN-7]
inhibition at 1 µM (IKKa): -9.2% | inhibition at 1 µM (BRAF): 7% | Percent inhibition of kinase labeling by ATP-biotin (CK1d,CK1e): 8.4% | inhibition at 1 µM (PHKg2): -7% | Percent inhibition of kinase labeling by ATP-biotin (MAP2K1,MAP2K2): 3.2% | inhibition at 1 µM (ZAK): 15.5% | Percent inhibition of kinase labeling by ATP-biotin (ZC2/TNIK,ZC3/MINK): 31% | EC50 ([1]; Homo sapiens, HeLa): 130 nM | Percent inhibition of kinase labeling by ATP-biotin (PKD1,PKD2): 18.2% | inhibition at 1 µM (GSK3B): 12.3% | inhibition at 1 µM (ZC2/TNIK): 20.9% | Percent inhibition of kinase labeling by ATP-biotin [2]: 8.3% | inhibition at 1 µM (IKKb): -10.1% | Percent inhibition of kinase labeling by ATP-biotin (ABL,ARG): 1.9%

CN(C)C/C=C/C(=O)Nc1cccc(C(=O)Nc2ccc(Nc3nccc(/C(C#N)=C4\Nc5ccccc5S4)n3)cc2)c1 [JNK-IN-12]
Percent inhibition of kinase labeling by ATP-biotin (IKKa): −79.2% | Percent inhibition of kinase labeling by ATP-biotin (BRAF): 6.2% | Percent inhibition of kinase labeling by ATP-biotin (CK1d,CK1e): −75% | Percent inhibition of kinase labeling by ATP-biotin (PHKg2): −94.1% | Percent inhibition of kinase labeling by ATP-biotin (MAP2K1,MAP2K2): −3.7% | Percent inhibition of kinase labeling by ATP-biotin (ZAK): −40.2% | Percent inhibition of kinase labeling by ATP-biotin (ZC2/TNIK,ZC3/MINK): −36.2% | EC50 [1, 3]: 605 nM | Percent inhibition of kinase labeling by ATP-biotin (PKD1,PKD2): −39.3% | Percent inhibition of kinase labeling by ATP-biotin (GSK3B): −29.6% | Percent inhibition of kinase labeling by ATP-biotin (ZC2/TNIK): −8.9% | Percent inhibition of kinase labeling by ATP-biotin [2]: −25.5% | Percent inhibition of kinase labeling by ATP-biotin (IKKb): −97.5% | Percent inhibition of kinase labeling by ATP-biotin (ABL,ARG): 7.9%

CCC(=O)Nc1cccc(C(=O)Nc2ccc(Nc3nccc(-c4cccnc4)n3)cc2)c1 [JNK-IN-6]
Percent inhibition of kinase labeling by ATP-biotin (IKKa): 27.3% | Percent inhibition of kinase labeling by ATP-biotin (BRAF): 8.9% | Percent inhibition of kinase labeling by ATP-biotin (CK1d,CK1e): 32.4% | Percent inhibition of kinase labeling by ATP-biotin (PHKg2): 28% | Percent inhibition of kinase labeling by ATP-biotin (MAP2K1,MAP2K2): 24.3% | Percent inhibition of kinase labeling by ATP-biotin (ZAK): 3% | Percent inhibition of kinase labeling by ATP-biotin (ZC2/TNIK,ZC3/MINK): 52.8% | EC50 [1, 3]: 6760 nM | Percent inhibition of kinase labeling by ATP-biotin (PKD1,PKD2): 15.9% | Percent inhibition of kinase labeling by ATP-biotin (GSK3B): 23.6% | Percent inhibition of kinase labeling by ATP-biotin (ZC2/TNIK): −15.9% | Percent inhibition of kinase labeling by ATP-biotin [2]: 8.8% | Percent inhibition of kinase labeling by ATP-biotin (IKKb): 33.4% | Percent inhibition of kinase labeling by ATP-biotin (ABL,ARG): −1.4%
